# Results published in publication PMC2873867 (Journal of inorganic biochemistry, 2009).
# Residue numbers refer to the chain shown, from its start. Where two headings read alike, the source gives them in different places.
# What was measured:
# CD45 = settings: cited from earlier work
# LYP C129/231S [1] = molecular target: T1, LYP C129/231S (Homo sapiens, UniProt Q9Y2R2, C129S/C231S); assay: Enzyme inhibition assay; format: biochemical
# T1 sequence (Q9Y2R2 24-289 C129S/C231S limits assumed): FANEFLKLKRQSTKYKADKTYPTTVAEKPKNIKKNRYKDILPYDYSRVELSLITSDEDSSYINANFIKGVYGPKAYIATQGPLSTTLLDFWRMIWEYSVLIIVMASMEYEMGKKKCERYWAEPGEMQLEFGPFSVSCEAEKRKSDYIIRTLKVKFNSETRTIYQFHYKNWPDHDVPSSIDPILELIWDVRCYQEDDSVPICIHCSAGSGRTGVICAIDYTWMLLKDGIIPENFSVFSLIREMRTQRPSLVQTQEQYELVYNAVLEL
# Summary of the method: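 LYP C129S/C231S catalytic domain at 20 nM final, preactivated with 0.1 mM DTT for 1 h. Test compound and 1.5 μM DiFMUP added in DMSO (5% final). Fluorescence (ex 360/em 455 nm) read every 60 s for 30 min, in triplicate, averaged, converted to DiFMU via standard curve.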
# LYP C231S = molecular target: T2, LYP C231S (Homo sapiens, UniProt Q9Y2R2, C231S); assay: Enzyme inhibition assay; format: biochemical; settings: 5 nM enzyme, 1.5 μM DiFMUP
# T2 sequence (Q9Y2R2 24-289 C231S limits assumed): T1 sequence (Q9Y2R2 24-289 C129S/C231S limits assumed) with S106C
# Summary of the method: (§1)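 Single-mutant catalytic domains (C129S or C231S) at 5 nM final, each activated 30 min with 0.1 mM DTT. Triplicate kinetic fluorescence (360/455 nm, every 60 s, 30 min), averaged, converted to DiFMU by standard curve.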
# PTP-PEST [2] = molecular target: T3, PTP-PEST (Homo sapiens, UniProt Q05209); assay: Mode of inhibition assay; format: biochemical
# T3 sequence (Q05209 28-293 limits assumed): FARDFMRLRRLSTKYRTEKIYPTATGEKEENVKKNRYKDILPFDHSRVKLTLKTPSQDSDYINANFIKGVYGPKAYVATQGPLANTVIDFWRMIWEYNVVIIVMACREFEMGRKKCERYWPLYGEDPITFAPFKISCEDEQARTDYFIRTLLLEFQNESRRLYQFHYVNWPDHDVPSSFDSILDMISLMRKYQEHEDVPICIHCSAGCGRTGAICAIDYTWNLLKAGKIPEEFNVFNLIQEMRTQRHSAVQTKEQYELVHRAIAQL
# Summary of the method: (§2)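 Catalytic domains (LYP and PTP-PEST 5 nM; LYP C129/231S 20 nM) in pH 6.5 Tris/NaCl/EDTA/DTT/Brij 35 buffer at room temperature. Activity measured across a series of DiFMUP concentrations with no test compound or several fixed test compound concentrations, triplicate at each substrate level. Reciprocal rate plotted against reciprocal substrate concentration for each inhibitor level (Lineweaver–Burk).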
# PTP-PEST [3] = molecular target: T3, PTP-PEST; settings: cited from earlier work
# LYP C129S = molecular target: T4, LYP C129S (Homo sapiens, UniProt Q9Y2R2, C129S); assay: Enzyme inhibition assay; format: biochemical; settings: 5 nM enzyme, 1.5 μM DiFMUP
# T4 sequence (Q9Y2R2 24-289 C129S limits assumed): T1 sequence (Q9Y2R2 24-289 C129S/C231S limits assumed) with S208C
# Summary of the method: as §1
# LYP C129/231S [4] = molecular target: T1, LYP C129/231S; assay: Mode of inhibition assay; format: biochemical
# Summary of the method: as §2
# LYP [5] = molecular target: T5, LYP (Homo sapiens, UniProt Q9Y2R2); assay: Mode of inhibition assay; format: biochemical
# T5 sequence (Q9Y2R2 24-289 limits assumed): T1 sequence (Q9Y2R2 24-289 C129S/C231S limits assumed) with S106C, S208C
# Summary of the method: as §2
# Jurkat TAg cells = assay: Inhibition studies with JTAg cells; format: cell-based; settings: 50 μM, 1 h, western blot
# Summary of the method: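 Jurkat TAg cells kept in log growth in supplemented RPMI 1640 (10% FBS). 20×10^6 cells treated for 1 h at room temperature with 50 μM test compound or DMSO (<2%), then split and stimulated 2 min with C305 hybridoma supernatant or left unstimulated. NP-40 lysates, Bradford-normalised, run on 10% SDS–PAGE. Blots probed for pLck Y394/Y505, pZAP-70 Y319 and pERK against total-protein controls, developed by ECL.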
# HePTP = settings: cited from earlier work
# LYP [6] = molecular target: T5, LYP; settings: wild-type LYP; cited from earlier work
# [7] = read-out: Calculated Ki, from Lineweaver-Burk data
# [8] = read-out: Estimated Ki from Dixon plot, Ki = -intersection point
smiles,measurement,setting,value
"N#CCC[PH](CCC#N)([Au][Cl])c1ccccc1 [Complex 1, bis(cyanoethyl)phenylphosphine–Au(I)–Cl]",IC50,CD45,> 70 µM
same,IC50,"LYP C129/231S [1]; LYP C129/231S, 20 nM enzyme, 1.5 μM DiFMUP",40 ± 4 µM
same,IC50 of LYP C129/231S relative to wild-type LYP and single mutants,LYP C129/231S [1]; fold higher,roughly 10 fold
same,IC50,LYP C231S,4 ± 0.8 µM
same,Mode of inhibition,PTP-PEST [2]; Lineweaver-Burk plot,competitive inhibition
same,Ki,PTP-PEST [2]; [7],53.3 ± 16.3 µM
same,Ki,PTP-PEST [2]; [8],~80 µM
same,IC50,PTP-PEST [3],> 80 µM
same,IC50,LYP C129S,4 ± 0.2 µM
same,Mode of inhibition,LYP C129/231S [4]; Lineweaver-Burk plot,mixed-type inhibition
same,Ki,LYP C129/231S [4]; [7],58.6 ± 5.3 µM
same,Ki,LYP C129/231S [4]; [8],~70 µM
same,Mode of inhibition,LYP [5]; Lineweaver-Burk plot,competitive inhibition
same,Ki,LYP [5]; [7],2.38 ± 1.1 µM
same,Ki,LYP [5]; [8],~1.2 µM
same,Phosphorylation of Lck at Y505 (cellular CD45 inhibition),Jurkat TAg cells; JTAg cells,no change in phosphorylation levels at position Y505
same,Phosphorylation of ERK1/2,Jurkat TAg cells; TCR stimulated JTAg cells,increased phosphorylation levels
same,Phosphorylation of Lck at Y394 (cellular LYP inhibition),Jurkat TAg cells; TCR stimulated JTAg cells,increase in phosphorylation at Y394
same,Phosphorylation of ZAP-70,Jurkat TAg cells; TCR stimulated JTAg cells,increased phosphorylation levels
same,IC50,HePTP,> 50 µM
same,IC50,LYP [6],3.5 ± 0.1 µM
